# Sampled rows, rich in hits. Any-hit rate of the full collection: about 5.9%.
# HUVEC inhibit: inhibitors of human endothelial cell proliferation; HUVEC proliferation, CellTiter-Glo luminescence, 72 h; hits give low values; viability, % at 10 µM (by protocol); 1.1% of 86,000 active; AID 648;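 active = viability at or below 30%; inactive = viability above 30%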;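 also: 100% = median luminescence of DMSO-only cell control wells on each plate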
# Fibroblast inh: blocks proliferation of human lung fibroblasts. LL 47 human lung fibroblast viability, ATP luminescence; hits give low values. viability, % at 10 µM. 1.1% of 85,000 active. AID 719;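 active = viability at or below 50% in the single dose screen; inactive = viability above 50%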;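 also: compound exposure lasted 72 h before the ATP readout; 100% = median luminescence of untreated cell-only wells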
#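 Benchmarks: Cell-only wells, no compound | Test system: LL 47 human lung fibroblasts, passage 12 or lower | Input: 1,150 cells/well | Measured by: CellTiter-Glo luminescence measuring cellular ATP | Medium: IMEM, 15% FBS supplement | Schedule: Overnight attachment after seeding, then 72 h compound exposure at 37 °C | Doses: Compound addition at 0.1% DMSO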
# H69AR growth 86K: blocks growth of human H69AR lung tumor cells; viability, % at 10 µM; 6% of 85,000 active; H69AR lung tumor viability, ATP luminescence, 72 h; hits give low values;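 active = viability at or below 40%; inactive = viability above 40%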;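 also: multidrug resistant small cell line overexpressing MRP-1 efflux transporter; 100% = mean luminescence of untreated control wells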
# Pyk2 oligo antag: antagonists of human Pyk2 oligomerization; Q14289; Q293 cells, Pyk2 FERM NanoBiT luminescence; hits give low values; z-score (the deposit names both 25 µM and 10 µM); 0.83% of 99,000 active; AID 1347419;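 active = Z-score of -3 or lower, scaled per plate to the spread of control and sample wells; inactive = z-score above -3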;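 also: negative z-score means lost luminescence so less FERM oligomerization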
# Target sequence (Q14289 whole entry, looked up): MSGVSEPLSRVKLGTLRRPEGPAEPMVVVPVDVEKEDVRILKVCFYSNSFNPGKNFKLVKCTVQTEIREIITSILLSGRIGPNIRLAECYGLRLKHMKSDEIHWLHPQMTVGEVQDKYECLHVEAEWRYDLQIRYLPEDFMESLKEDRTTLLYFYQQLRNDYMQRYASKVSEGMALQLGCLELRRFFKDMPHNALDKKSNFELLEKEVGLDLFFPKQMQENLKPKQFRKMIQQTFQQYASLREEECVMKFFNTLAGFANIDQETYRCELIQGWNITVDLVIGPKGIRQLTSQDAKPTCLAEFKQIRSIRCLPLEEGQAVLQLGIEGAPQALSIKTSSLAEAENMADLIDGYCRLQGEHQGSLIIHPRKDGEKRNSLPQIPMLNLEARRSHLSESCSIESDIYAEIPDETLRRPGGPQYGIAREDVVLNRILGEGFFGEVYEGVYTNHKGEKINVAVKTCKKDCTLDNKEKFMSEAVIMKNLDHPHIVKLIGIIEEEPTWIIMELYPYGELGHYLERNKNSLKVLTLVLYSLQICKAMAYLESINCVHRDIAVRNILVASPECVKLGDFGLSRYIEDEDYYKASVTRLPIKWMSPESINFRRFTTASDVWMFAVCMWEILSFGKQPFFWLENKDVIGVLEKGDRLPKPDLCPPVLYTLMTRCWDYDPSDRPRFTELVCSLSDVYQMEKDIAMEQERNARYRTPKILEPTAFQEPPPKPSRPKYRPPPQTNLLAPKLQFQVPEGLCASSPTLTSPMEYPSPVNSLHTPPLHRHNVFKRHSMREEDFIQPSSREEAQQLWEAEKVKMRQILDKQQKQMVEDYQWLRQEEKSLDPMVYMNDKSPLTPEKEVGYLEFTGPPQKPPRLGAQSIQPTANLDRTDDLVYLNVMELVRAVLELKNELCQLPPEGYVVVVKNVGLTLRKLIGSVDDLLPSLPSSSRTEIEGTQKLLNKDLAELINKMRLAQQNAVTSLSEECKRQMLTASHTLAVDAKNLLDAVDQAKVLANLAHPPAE
# MT1-MMP txn act: MT1-MMP promoter transcription activation; activation factor at 10 µM; HT1080 MT1-MMP promoter luciferase reporter, luminescence, overnight; hits give high values; 0.16% of 86,000 active;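 active = activation factor of at least 2 for MT1-MMP transcription at 10 µM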
# Jurkat viability: reduces viability or proliferation of Jurkat cells | Jurkat E6.1 viability, ATP luminescence, 48 h | inhibition, % at 4 µM | 1.2% of 56,000 active | AID 463;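 active = inhibition above the mean inhibition of all tested compounds plus 3 SD, cut at about 28% in these data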
# * marks the source's active call; other numbers are inactive results; . = no result shown.
SMILES,HUVEC inhibit,Fibroblast inh,H69AR growth 86K,Pyk2 oligo antag,MT1-MMP txn act,Jurkat viability
COc1ccc(N=c2oc3c(OC)cccc3cc2C(=O)NCc2ccco2)cc1OC,56,90,36*,1.6,1,3
CC(C)(C)n1ncc2c(=O)n(CC(=O)NCc3ccco3)cnc21,99,97,74,0.08,1.5,7
COc1ccccc1-c1noc(-c2cccs2)n1,78,93,82,-1.2,1.3,.
CC1Cc2ccccc2N1C(=O)CSc1nc2c(c(=O)n(C)c(=O)n2C)n1Cc1ccccc1 (centres undefined),70,93,40,-2.8,0.9,-3
COc1ccc(-n2c(N3CCN(C)CC3)nc3sc4c(c3c2=O)CCCCC4)cc1,22*,62,22*,0.21,1.1,6
Cc1cccc(C)c1NC(=O)CSc1nc(-c2ccco2)cc(C(F)(F)F)n1,59,81,30*,-0.67,1.2,.
COc1ccc(/C=N/NC(=O)CSc2nnc(CCCc3ccc(OC)c(C)c3)o2)cc1,.,.,.,1.2,.,.
NS(=O)(=O)c1ccc(Nc2nc(-c3ccc(O)cc3O)cs2)cc1,93,101,58,-0.43,1.2,.
COc1cc(C2=NOC(C(=O)NCc3cccs3)C2)cc(OC)c1OC (centres undefined),55,58,24*,-0.08,0.6,.
O=C(NCc1ccco1)c1nc2nc(-c3cccs3)cc(C(F)(F)F)n2n1,87,103,72,-0.34,1.1,-2
Cc1ccc(CNCc2cc3c(C(C)(C)C)nn(-c4ccccc4)c3[nH]c2=O)cc1,67,65,1.9*,-0.72,1,.
O=C(c1ccc(C(=O)N2CCCc3ccccc32)s1)N1CCCc2ccccc21,.,.,.,-3.3*,.,.
COc1ccc(Cc2nc(C(=O)Nc3ccc(Cl)cc3)cs2)cc1,21*,112,100,1.6,1.3,.
CCn1c(SCC(=O)c2ccc(Cl)cc2)nnc1-c1cccs1,88,100,89,-0.97,1.2,.
Cc1ccc(-c2cccc(NC(=O)C3C4C=CC(C4)C3C(=O)O)c2)o1 (centres undefined),.,.,.,0.87,.,.
COc1ccc(C(=O)N/N=C/c2ccc3cccc(OCc4ccccc4)c3n2)cc1,.,.,.,-4*,.,.
CSc1nnc(-c2sc3cc(C(F)(F)F)cnc3c2-c2ccccn2)n1C,93,106,87,0.21,1.2,.
Cc1ccc2nc(NC(=O)CNS(=O)(=O)c3ccc(Br)s3)sc2c1,81,90,78,-0.31,1.3,9
CCOC(=O)N1CCC(Nc2cc(C)nc3c(-c4ccccc4OC)c(C)nn23)CC1,74,90,37*,.,1,8
COC(=O)c1ccc(C(NC(=O)OCc2ccccc2)/C(I)=C/[C@@H](C)C(=O)O)cc1 (some centres undefined),.,.,.,.,1,.
CNCCCOc1ccc(C(C)(C)c2ccccc2)cc1,86,92,9.9*,.,1.1,.
O=S(=O)(c1ccc(Cl)cc1)N1CCCC1c1nc(-c2ccc(Cl)cc2)no1 (centres undefined),.,.,.,1.2,.,.
CC1CCc2c(sc3nc(SCC(=O)NCc4ccco4)nc(N)c23)C1 (centres undefined),65,85,35*,-0.6,1.3,13
Cc1ccc(Nc2nc(Nc3ccc(C)cc3)nc(SC3=NCCS3)n2)cc1,76,88,11*,-1.5,1.6,.
O=C(CN1C(=O)c2cccc3cccc1c23)Nc1cccnc1,.,.,.,-0.95,1.1,.
Cc1nn(-c2ccccc2)c(C)c1/C=N/NC(=O)c1cc(C(C)(C)C)[nH]n1,.,.,.,-1.5,.,.
O=C(Nc1ccc2nc(-c3ccccn3)[nH]c2c1)C1CCCCC1,78,99,26*,-0.78,1.6,.
Cc1cc(N2CCN(C(c3ccccc3)c3ccc(Cl)cc3)CC2)n2ncnc2n1 (centres undefined),62,89,77,.,1.3,-1
CC1C(O)=C(c2nc3ccccc3[nH]2)C(=N)N1c1ccccc1 (centres undefined),74,79,22*,-0.56,1.7,8

# Screening results (PubChem)
